Results published in ChEMBL document CHEMBL4808227, “Induction of apoptosis, cytotoxicity and radiosensitization by novel 3,4-dihydroquinazolinone derivatives” (Bioorg Med Chem Lett, 2021).
The source made the active and inactive calls. The rule behind the calls is not given here.

How the values were obtained:
HepG2 [1] = assay: Cytotoxicity against human HepG2 cells measured after 24 hrs by MTT assay; type: functional, cell-based; details: HepG2, 24 h
How it was run: (§1)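 MTT viability assay on HepG-2 and MCF-7 cells with serial dilutions of compound for 24 hr. Viability is expressed as percent of untreated cells (taken as 100%). IC50 is the concentration inhibiting growth by 50%, mean ± SD of three independent experiments.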

MCF7 [2] = assay: Cytotoxicity against human MCF7 cells measured after 24 hrs by MTT assay; type: functional, cell-based; details: MCF7, 24 h; how it was run: as §1
HepG2 [3] = assay: Induction of apoptosis in human HepG2 cells assessed as viable cells by Annexin V-FITC/propidium iodide staining based flow cytometric analysis (reference value: 94.4 %); type: functional
HepG2 [4] = assay: Induction of apoptosis in human HepG2 cells assessed as necrotic cells by Annexin V-FITC/propidium iodide staining based flow cytometric analysis (reference value: 0.007 %); type: functional
HepG2 [5] = assay: Induction of apoptosis in human HepG2 cells assessed as late apoptotic cells by Annexin V-FITC/propidium iodide staining based flow cytometric analysis (reference value: 0.507 %); type: functional
HepG2 [6] = assay: Induction of apoptosis in human HepG2 cells assessed as early apoptotic cells by Annexin V-FITC/propidium iodide staining based flow cytometric analysis (reference value: 5.06 %); type: functional
[7] = target: Epidermal growth factor receptor (Homo sapiens, UniProt P00533); assay: Inhibition of EGFR (unknown origin)
Sequence of Epidermal growth factor receptor (P00533 whole entry): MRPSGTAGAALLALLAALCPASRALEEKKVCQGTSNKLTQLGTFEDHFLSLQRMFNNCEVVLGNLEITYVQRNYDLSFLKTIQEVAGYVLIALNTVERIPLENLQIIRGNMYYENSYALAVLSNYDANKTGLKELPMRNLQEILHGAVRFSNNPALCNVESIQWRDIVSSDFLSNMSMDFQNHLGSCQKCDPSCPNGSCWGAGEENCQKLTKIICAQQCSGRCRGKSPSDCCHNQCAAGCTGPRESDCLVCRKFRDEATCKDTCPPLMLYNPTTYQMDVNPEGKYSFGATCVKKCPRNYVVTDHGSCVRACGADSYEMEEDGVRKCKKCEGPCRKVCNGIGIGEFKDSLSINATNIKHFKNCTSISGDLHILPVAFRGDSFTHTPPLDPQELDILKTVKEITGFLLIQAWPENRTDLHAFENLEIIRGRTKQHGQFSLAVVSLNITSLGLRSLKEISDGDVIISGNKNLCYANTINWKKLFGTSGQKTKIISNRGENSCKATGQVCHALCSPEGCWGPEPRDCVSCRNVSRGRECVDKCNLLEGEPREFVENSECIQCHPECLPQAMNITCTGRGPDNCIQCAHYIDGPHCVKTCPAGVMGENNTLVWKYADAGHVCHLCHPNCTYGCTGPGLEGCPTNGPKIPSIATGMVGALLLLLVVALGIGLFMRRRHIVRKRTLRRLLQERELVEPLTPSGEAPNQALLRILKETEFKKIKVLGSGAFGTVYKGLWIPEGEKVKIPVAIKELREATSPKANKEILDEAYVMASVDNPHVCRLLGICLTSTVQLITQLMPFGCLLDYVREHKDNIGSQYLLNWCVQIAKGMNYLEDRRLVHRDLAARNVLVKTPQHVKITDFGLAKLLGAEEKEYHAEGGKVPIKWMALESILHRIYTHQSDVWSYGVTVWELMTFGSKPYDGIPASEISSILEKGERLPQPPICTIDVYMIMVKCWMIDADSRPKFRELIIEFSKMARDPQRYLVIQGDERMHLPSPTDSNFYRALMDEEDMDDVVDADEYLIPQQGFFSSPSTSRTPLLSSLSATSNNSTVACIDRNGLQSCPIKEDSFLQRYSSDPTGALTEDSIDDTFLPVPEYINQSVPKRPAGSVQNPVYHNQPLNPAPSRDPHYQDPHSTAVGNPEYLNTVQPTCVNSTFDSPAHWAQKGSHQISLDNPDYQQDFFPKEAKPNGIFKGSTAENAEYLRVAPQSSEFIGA

[8] = Downregulation of Survivin mRNA expression in human HepG2 cells by real time RT-PCR analysis relative to control; type: functional
How it was run: (§2)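 HepG-2 cells were treated with compound. Survivin, XIAP and p21 mRNA were quantified by real-time RT-PCR, with each triplicate's Ct normalized to GAPDH. Expression is relative to control.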

[9] = Downregulation of XIAP mRNA expression in human HepG2 cells by real time RT-PCR analysis relative to control; type: functional; how it was run: as §2
[10] = Upregulation of p21 mRNA expression in human HepG2 cells by real time RT-PCR analysis relative to control; type: functional; how it was run: as §2
HepG2 [11] = assay: Induction of apoptosis in human HepG2 cells assessed as increase in caspase-3 level by ELISA relative to control; type: functional
How it was run: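 HepG-2 cells were treated with compound, with DMSO-treated cells as control. Caspase-3 secreted into the culture medium was measured by ELISA, given as mean ± SD, n = 3.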

HepG2 [12] = assay: Cell cycle arrest in human HepG2 cells assessed as accumulation of cells at G2/M phase measured by flow cytometry ( Rvb = 21.7%); type: functional
HepG2 [13] = assay: Cell cycle arrest in human HepG2 cells assessed as accumulation of cells at S phase measured by flow cytometry (reference value: 6.08%); type: functional
HepG2 [14] = assay: Cell cycle arrest in human HepG2 cells assessed as accumulation of cells at G0/G1 phase measured by flow cytometry (reference value: 71.6%); type: functional
HepG2 [15] = assay: Radiosensitizing activity against human HepG2 cells assessed as reduction in cell viability pretreated with compound followed by exposure to 8 Gy gamma irradiation and measured by MTT assay; type: functional, cell-based; details: HepG2, light or radiation study
How it was run: (§3)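 HepG-2 and MCF-7 cells containing compound received a single dose of 8 Gy gamma radiation. Cytotoxicity was then measured, with IC50 as the mean ± SD of three independent experiments.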

MCF7 [16] = assay: Radiosensitizing activity against human MCF7 cells assessed as reduction in cell viability pretreated with compound followed by exposure to 8 Gy gamma irradiation and measured by MTT assay; type: functional, cell-based; details: MCF7, light or radiation study; how it was run: as §3
HepG2 [17] = assay: Radiosensitizing activity against human HepG2 cells assessed as downregulation of Survivin mRNA expression pretreated with compound followed by exposure to 8 Gy gamma irradiation by real time RT-PCR analysis; type: functional, cell-based
HepG2 [18] = assay: Radiosensitizing activity against human HepG2 cells assessed as downregulation of XIAP mRNA expression pretreated with compound followed by exposure to 8 Gy gamma irradiation by real time RT-PCR analysis; type: functional, cell-based

O=C(CSc1nc2ccccc2c(=O)n1Cc1ccc2c(c1)OCO2)Nc1cc(Cl)c(Cl)cc1Cl
IC50 (HepG2 [1]): 12.1 µM
IC50 (MCF7 [2]): 26.1 µM

C#Cc1cccc(Nc2ncnc3cc(OCCOC)c(OCCOC)cc23)c1 [ERLOTINIB]
IC50 (MCF7 [2]): 12.4 µM

CC(=O)Nc1ccc(S(=O)(=O)NNC(=O)CSc2nc3ccccc3c(=O)n2Cc2ccc3c(c2)OCO3)cc1
IC50 (HepG2 [1]): 33.9 µM
IC50 (MCF7 [2]): 11.4 µM

O=C(CSc1nc2ccccc2c(=O)n1Cc1ccc2c(c1)OCO2)NNC(=S)Nc1ccc(S(=O)(=O)Nc2ccc(Cl)nn2)cc1
IC50 (HepG2 [1]): 9.34 µM
IC50 (MCF7 [2]): 46 µM

Cc1ccc(S(=O)(=O)NNC(=O)CSc2nc3ccccc3c(=O)n2Cc2ccc3c(c2)OCO3)cc1
IC50 (HepG2 [1]): 28.2 µM
IC50 (MCF7 [2]): 49.8 µM

O=C(CSc1nc2ccccc2c(=O)n1Cc1ccc2c(c1)OCO2)Nc1ccc(Br)cc1Br
Activity (HepG2 [3]): 86.6%
Activity (HepG2 [4]): 0.02%
Activity (HepG2 [5]): 0.16%
Activity (HepG2 [6]): 15.4%
IC50 (HepG2 [1]): 4.01 µM
IC50 (MCF7 [2]): 14.9 µM
IC50 [7]: 1.03 µM
inhibition (INH) [8]: 50%
inhibition (INH) [9]: 50%
Activity [10]: 400%
Activity (HepG2 [11]): 50%
Activity (HepG2 [12]): 85.8%
Activity (HepG2 [13]): 2.32%
Activity (HepG2 [14]): 0.06%
IC50 (HepG2 [15]): 1.76 µM
IC50 (MCF7 [16]): 4.91 µM
Activity (HepG2 [17]): Active
Activity (HepG2 [18]): Active

O=C(CSc1nc2ccccc2c(=O)n1Cc1ccc2c(c1)OCO2)Nc1ccccc1Cl
IC50 (HepG2 [1]): 17.9 µM
IC50 (MCF7 [2]): 10.3 µM

O=C(CSc1nc2ccccc2c(=O)n1Cc1ccc2c(c1)OCO2)Nc1ccc(I)cc1
Activity (HepG2 [3]): 92.5%
Activity (HepG2 [4]): 0.024%
Activity (HepG2 [5]): 0.308%
Activity (HepG2 [6]): 7.12%
IC50 (HepG2 [1]): 13.2 µM
IC50 (MCF7 [2]): 6.84 µM
IC50 [7]: 0.754 µM
inhibition (INH) [8]: 50%
inhibition (INH) [9]: 50%
Activity [10]: 200%
Activity (HepG2 [11]): 50%
Activity (HepG2 [12]): 87.8%
Activity (HepG2 [13]): 2.73%
Activity (HepG2 [14]): 0.042%
IC50 (HepG2 [15]): 4.32 µM
IC50 (MCF7 [16]): 4.69 µM
Activity (HepG2 [17]): Active
Activity (HepG2 [18]): Active

CCS(=O)(=O)Nc1ccc(/C(C)=N/NC(=O)CSc2nc3ccccc3c(=O)n2Cc2ccc3c(c2)OCO3)cc1
IC50 (HepG2 [1]): 9.08 µM
IC50 (MCF7 [2]): 13.9 µM

NNC(=O)CSc1nc2ccccc2c(=O)n1Cc1ccc2c(c1)OCO2
IC50 (HepG2 [1]): 8.15 µM
IC50 (MCF7 [2]): 20.7 µM

O=C(CSc1nc2ccccc2c(=O)n1Cc1ccc2c(c1)OCO2)Nc1cccc(F)c1
IC50 (HepG2 [1]): 8.51 µM
IC50 (MCF7 [2]): 7.6 µM

CCS(=O)(=O)NNC(=O)CSc1nc2ccccc2c(=O)n1Cc1ccc2c(c1)OCO2
Activity (HepG2 [3]): 86.1%
Activity (HepG2 [4]): 0.012%
Activity (HepG2 [5]): 0.4%
Activity (HepG2 [6]): 13.5%
IC50 (HepG2 [1]): 8.76 µM
IC50 (MCF7 [2]): 15.3 µM
IC50 [7]: 0.147 µM
inhibition (INH) [8]: 50%
inhibition (INH) [9]: 50%
Activity [10]: 500%
Activity (HepG2 [11]): 50%
Activity (HepG2 [12]): 94.2%
Activity (HepG2 [13]): 2.45%
Activity (HepG2 [14]): 0.039%
IC50 (HepG2 [15]): 2.25 µM
IC50 (MCF7 [16]): 5.93 µM
Activity (HepG2 [17]): Active
Activity (HepG2 [18]): Active

CCC(=O)Nc1ccc(S(=O)(=O)Nc2ccc(/C(C)=N/NC(=O)CSc3nc4ccccc4c(=O)n3Cc3ccc4c(c3)OCO4)cc2)cc1
IC50 (HepG2 [1]): 4.21 µM
IC50 (MCF7 [2]): 15.1 µM

COc1cccc2c1C(=O)c1c(O)c3c(c(O)c1C2=O)C[C@@](O)(C(=O)CO)C[C@@H]3O[C@H]1C[C@H](N)[C@H](O)[C@H](C)O1 [DOXORUBICIN]
IC50 (HepG2 [1]): 8.9 µM

O=C(CSc1nc2ccccc2c(=O)n1Cc1ccc2c(c1)OCO2)Nc1ccc(F)cc1
IC50 (HepG2 [1]): 7.18 µM
IC50 (MCF7 [2]): 14.5 µM

O=C(CSc1nc2ccccc2c(=O)n1Cc1ccc2c(c1)OCO2)NNC(=S)Nc1ccc(S(=O)(=O)Nc2ccccn2)cc1
IC50 (HepG2 [1]): 36.9 µM
IC50 (MCF7 [2]): 3.87 µM

O=c1c2ccccc2[nH]c(=S)n1Cc1ccc2c(c1)OCO2
IC50 (HepG2 [1]): 27.3 µM
IC50 (MCF7 [2]): 26.6 µM

O=C(CSc1nc2ccccc2c(=O)n1Cc1ccc2c(c1)OCO2)NNS(=O)(=O)c1ccccc1
IC50 (HepG2 [1]): 22.2 µM
IC50 (MCF7 [2]): 88.9 µM

O=C(CSc1nc2ccccc2c(=O)n1Cc1ccc2c(c1)OCO2)Nc1ccccc1F
Activity (HepG2 [3]): 84.5%
Activity (HepG2 [4]): 0.02%
Activity (HepG2 [5]): 0.762%
Activity (HepG2 [6]): 12.6%
IC50 (HepG2 [1]): 2.46 µM
IC50 (MCF7 [2]): 5.86 µM
IC50 [7]: 0.207 µM
inhibition (INH) [8]: 50%
inhibition (INH) [9]: 50%
Activity [10]: 400%
Activity (HepG2 [11]): 100%
Activity (HepG2 [12]): 92.9%
Activity (HepG2 [13]): 0.071%
Activity (HepG2 [14]): 0%
IC50 (HepG2 [15]): 1.56 µM
IC50 (MCF7 [16]): 3.06 µM
Activity (HepG2 [17]): Active
Activity (HepG2 [18]): Active

O=C(CSc1nc2ccccc2c(=O)n1Cc1ccc2c(c1)OCO2)Nc1ccc(Br)cc1
IC50 (HepG2 [1]): 11.1 µM
IC50 (MCF7 [2]): 20.4 µM
